The source of these data is ChEMBL document CHEMBL2163322, “Identification of small molecule inhibitors of the HIV-1 nucleocapsid-stem-loop 3 RNA complex” (J Med Chem, 2012).

Assay [1] has as its target Nucleic Acid. As to the kind of experiment: Binding affinity to HIV 1 SL3 RNA by ITC analysis. Format: nucleic-acid assay, Human immunodeficiency virus 1. The note with it: read-out: Kd(app). In outline: (§1)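 Isothermal titration calorimetry at 25 °C. Ligand at 1 mM is injected in 10 μL aliquots into 20 μM RNA. Both are in 10 mM sodium phosphate pH 7.4 with 10% DMSO. Injections last 24 s and are spaced 240 s apart. Heats are corrected with ligand-into-buffer controls. KD values come from a sequential two-site binding fit to heat versus ligand:RNA molar ratio. SD is from two measurements.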
(In ITC the heat of successive injections is recorded.)

The target of assay [2] is Nucleic Acid. As to the kind of experiment: Destabilization of HIV1 [32P]-labeled SL3 RNA-NCp complex assessed as displacement of NCp from SL3 RNA after 1 hr by electrophoretic gel mobility shift assay. Format: nucleic-acid assay, Human immunodeficiency virus 1. The note with it: for Ki: read-out: Ki(app). In outline: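 Gel shift assay. Ligand is then added at rising concentrations for another 1 h. Samples are run on a 6% native gel at 4 °C. IC50 comes from a Hill fit of bound-RNA counts. Ki = IC50/(1+[PT]/KD). SD is from at least three experiments.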

Assay [3] addresses Nucleic Acid. Description: Binding affinity to HIV 1 SL3 RNA assessed as second binding dissociation constant by ITC analysis. Format: nucleic-acid assay, Human immunodeficiency virus 1. The conditions noted are these: read-out: Kd(app). In short, it runs like this: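 ITC at 25 °C: ligand (1 mM) in 10 mM sodium phosphate pH 7.4 with 10% DMSO injected in 10 μL aliquots into 20 μM SL3 RNA in the same buffer. Injections lasted 24 s at 240 s spacing. Heats of ligand-into-buffer titrations were subtracted. Heat versus ligand:RNA molar ratio was fit to a sequential two-site model, with the second KD taken from the second site. Two measurements.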

In assay [4] the test system is Nucleic Acid. As to the kind of experiment: Binding affinity to HIV 1 fluorescein-labeled SL3 RNA by fluorescence spectrometry. Format: nucleic-acid assay. The conditions noted are these: for Activity: Human immunodeficiency virus 1; for Kd: read-out: Kd(app). In short, it runs like this:
(§2)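 Fluorescence titration of 5′-fluorescein-labeled RNA (25 nM) in 10 mM Tris-HCl pH 7.4, 25 mM NaCl at 25 °C. Ligand is added stepwise until the signal plateaus, with 3–5 min equilibration per addition. Excitation is 490 nm; emission at 517 nm is used. Fraction bound is fit to a 1:1 model, or a 2:1 cooperative model for one ligand, to give apparent KD. Fluorescein-only and DMSO controls are run. SD is from at least three measurements.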

The target in assay [5] is Nucleic Acid. Description: Binding affinity to double stranded RNA by ITC analysis. The assay is classed as nucleic-acid assay. The conditions noted are these: read-out: Kd(app). In outline:
as §1

Assay [6] concerns the target Nucleic Acid. As to the kind of experiment: Binding affinity to single stranded RNA by ITC analysis. The note with it: read-out: Kd(app). The assay is classed as nucleic-acid assay. In outline: as §1
Assay [7] addresses Nucleic Acid. As to the kind of experiment: Binding affinity to double stranded RNA assessed as second binding dissociation constant by ITC analysis. Format: nucleic-acid assay. The conditions noted are these: read-out: Kd(app). In short, it runs like this:
as §1

In assay [8] the target is Nucleic Acid. As to the kind of experiment: Binding affinity to single stranded RNA assessed as second binding dissociation constant by ITC analysis. The note with it: read-out: Kd(app). Format: nucleic-acid assay. In short, it runs like this: as §1
Assay [9] has as its system Nucleic Acid. Description: Selectivity ratio of Kd for double stranded RNA to Kd for HIV 1 SL3 RNA. Format: nucleic-acid assay.
Assay [10] relates to Nucleic Acid. As to the kind of experiment: Selectivity ratio of Kd for single stranded RNA to Kd for HIV 1 SL3 RNA. The assay is classed as nucleic-acid assay.
Assay [11] addresses Nucleic Acid. Description: Binding affinity to double stranded RNA by fluorescence spectrometry. The assay is classed as nucleic-acid assay. The conditions noted are these: for Kd: read-out: Kd(app). In outline:
as §2

In assay [12] the target is Nucleic Acid. Description: Binding affinity to single stranded RNA by fluorescence spectrometry. Format: nucleic-acid assay. The conditions noted are these: for Kd: read-out: Kd(app). In short, it runs like this:
as §2

The subject of assay [13] is Nucleic Acid. Description: Inhibition of HIV1 [32P]-labeled SL3 RNA interaction with NCp at 1mM after 1 hr by electrophoretic gel mobility shift assay. The assay is classed as nucleic-acid assay. The conditions noted are these: Human immunodeficiency virus 1. In outline: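 Screen for single-point inhibition. Ligand is added at a final 1 mM to a preformed NCp7–SL3 RNA complex and incubated 1 h. Bound and free RNA are then resolved by gel mobility shift assay.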

SMILES strings stand for the structures. Activity calls are given as the source filed them. No cut-off for these calls is given here.

In general, IC50 refers to the concentration at which inhibition is half-maximal. As to `O=C1NC(=S)NC(=O)C1=Cc1cn(-c2ccccc2)nc1-c1cc2c(ccc3ccccc32)oc1=O`, the Kd on Nucleic Acid [1] worked out at 68 µM. Further, at Nucleic Acid [2], the IC50 is 123 µM and the Ki was 40 µM. The Kd on Nucleic Acid [3] was determined as 488 µM.
As to `COc1ccc(N/C(S)=N/CCCn2ccnc2)cc1`, the result in the assay on Nucleic Acid [4] was inactive.
The same measure, in the same setting: the entry for `O=C(Cc1ccccc1)Nc1ccc(N2CCCC2)cc1` is “inactive”.
On to `Nc1c(S(=O)(=O)O)cc(Nc2ccc(S(N)(=O)=O)cc2)c2c1C(=O)c1ccccc1C2=O`, for which the Kd on Nucleic Acid [1] was found to be 11 µM. Besides, at Nucleic Acid [2], the IC50 came out at 70 µM and the Ki amounted to 20 µM. On Nucleic Acid [3], the Kd was 11000 µM.
Consider `Cc1cccn2c(=O)c3cc(C(=O)N4CCN(C)CC4)c(=N)n(CC4CCCO4)c3nc12` (centres undefined), for which the Kd was 14.5 µM at Nucleic Acid [1]; 189 µM at Nucleic Acid [5]; 280 µM on Nucleic Acid [6]; 2400 µM on Nucleic Acid [7]; 12000 µM on Nucleic Acid [8]; 10 µM at Nucleic Acid [4]. The Selectivity ratio with Nucleic Acid [9] was 13; in the assay with Nucleic Acid [10], 19.
`CN1CCN(CCCN2c3ccccc3Sc3ccc(C(F)(F)F)cc32)CC1` [TRIFLUOPERAZINE]: the Kd at Nucleic Acid [4] is 1.7 µM; on Nucleic Acid [11], 2.19 µM; on Nucleic Acid [12], 2 µM.
As for `O=C(NC(=S)Nc1ccc(N2CCCC2)cc1)c1ccccc1[N+](=O)[O-]`, in the assay on Nucleic Acid [4], the outcome was inactive.
Consider `Nc1ccccc1NCCOc1ccccc1`, for which the Kd on Nucleic Acid [4] was 51 µM. Moreover, the outcome with Nucleic Acid [11] and in the assay with Nucleic Acid [12] was Active.
Regarding `O=C(C[n+]1cccc(C(=O)N/N=C/c2ccc(Br)cc2)c1)c1ccccc1`, the result in the assay with Nucleic Acid [4] was inactive.
Consider `O=C1NC(=S)N/C1=C/c1ccc2ccccc2c1`, for which the Kd on Nucleic Acid [4] turned out to be 13.2 µM; on Nucleic Acid [11], 12 µM; at Nucleic Acid [12], 7.5 µM.
For the molecule `CC1CCN(c2ccc(N)cc2)CC1`, on Nucleic Acid [4], the Kd is 44 µM. For the same molecule, the result in the assay on Nucleic Acid [11] and in the assay with Nucleic Acid [12] was Active.
With `N=C1NC(=O)/C(=C\c2ccc3ccccc3c2)S1`, the Kd is 11 µM at Nucleic Acid [4], 11.2 µM at Nucleic Acid [11] and 8.9 µM on Nucleic Acid [12].
In the case of `O=C(NN=Cc1ccc(Br)cc1)c1cc[n+](Cc2ccccc2)cc1`, at Nucleic Acid [4], the Kd was 33 µM. The result with Nucleic Acid [11] and in the assay with Nucleic Acid [12] was Active.
In the case of `Cc1cccn2c(=O)c3cc(C(=O)NC(C)c4ccccc4)c(=N)n(CCOCCO)c3nc12` (centres undefined), the Kd at Nucleic Acid [4] came to 4.5 µM; at Nucleic Acid [11] it was 5.1 µM; at Nucleic Acid [12], 4.1 µM.
As to `O=C1c2ccccc2C(=O)c2c(NCCO)ccc(NCCO)c21`, the IC50 at Nucleic Acid [2] is 700 µM. The Ki at Nucleic Acid [2] came out at 200 µM. Further, the results for the Kd at Nucleic Acid [4], on Nucleic Acid [11] and at Nucleic Acid [12] were 1.1 µM, 3.2 µM and 2.2 µM, respectively.
Regarding `O=C1Oc2ccccc2C(=O)/C1=C/N1C(=O)N/C(=C\c2ccccc2O)C1=O`, at Nucleic Acid [2], the IC50 was determined as 340 µM and the Ki came out at 110 µM. Further, in the assay on Nucleic Acid [13], the inhibition entry was “Active”.
On to `Cc1cccn2c(=O)c3cc(C(=O)NCCN4CCOCC4)c(=N)n(Cc4cccnc4)c3nc12`, for which the Kd on Nucleic Acid [4] is 5 µM; at Nucleic Acid [11] it was 8.3 µM; on Nucleic Acid [12], 11.8 µM.
In the case of `Nc1c(S(=O)(=O)O)cc(Nc2cccc(S(N)(=O)=O)c2)c2c1C(=O)c1ccccc1C2=O`, the inhibition result with Nucleic Acid [13] was “Active”.
For the molecule `O=[N+]([O-])c1ccc(SCCO)c2ncccc12`, the Kd is 90 µM on Nucleic Acid [4], > 1110 µM at Nucleic Acid [11] and > 604 µM on Nucleic Acid [12]. For the same molecule, the results for the Selectivity ratio in the assay with Nucleic Acid [9] and in the assay with Nucleic Acid [10] were > 12 and > 7, respectively.
For `CNC(=O)c1cc2c(=O)n3cccc(C)c3nc2n(CCCO)c1=N`, the Kd on Nucleic Acid [4] was 3.5 µM; at Nucleic Acid [11] it was 8.2 µM; at Nucleic Acid [12] it was 9.5 µM.
For `COc1ccc(NCc2ccc([N+](=O)[O-])s2)cc1OC` the same measures were 11.1 µM, 8.4 µM and 14 µM.
